{"source": "ChEMBL document CHEMBL1134217", "about": "“Addressing the stability of C-capped dipeptide efflux pump inhibitors that potentiate the activity of levofloxacin in Pseudomonas aeruginosa” (Bioorg Med Chem Lett, 2001)", "key": {"[1]": {"test": "Stability in rat serum measured as % recovery at 5 min", "format": "ADME", "conditions": "read-out: Recovery", "method_in_brief": "(§1)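 Compounds were incubated in rat serum at 37 °C, with a parallel incubation in H₂O as control. At each time point, 70% trichloroacetic acid and CH₃CN were added dropwise. Unchanged compound was quantified by HPLC and reported as % recovery, averaged from two or more experiments.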"}, "[2]": {"test": "Stability in rat serum measured as % recovery at 3 min", "format": "ADME", "conditions": "read-out: Recovery", "method_in_brief": "as §1"}, "[3]": {"test": "Stability in rat serum measured as % recovery at 1 min", "format": "ADME", "conditions": "read-out: Recovery", "method_in_brief": "as §1"}, "[4]": {"test": "Stability in rat serum measured as % recovery at 10 min", "format": "ADME", "conditions": "read-out: Recovery", "method_in_brief": "as §1"}, "Pseudomonas aeruginosa [5]": {"system": "Pseudomonas aeruginosa", "test": "Minimum concentration of compound required to reduce the MIC of levofloxacin 8-fold in PAM 1032 strain of Pseudomonas aeruginosa that over expresses MexAB-OprM efflux pump", "format": "functional", "method_in_brief": "(§2)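 Levofloxacin MICs were measured on PAM 1032 (MexAB-OprM overexpressor) with and without efflux pump inhibitor. MPC₈ is the lowest inhibitor concentration that cuts the levofloxacin MIC 8-fold.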"}, "Pseudomonas aeruginosa [6]": {"system": "Pseudomonas aeruginosa", "test": "Minimum inhibitory concentration required to inhibit growth of PAM 1032 strain of Pseudomonas aeruginosa that over expresses MexAB-Opr M efflux pump", "format": "functional", "method_in_brief": "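Intrinsic antibacterial activity was checked by measuring the MIC of the efflux pump inhibitor alone, without levofloxacin, against P. aeruginosa PAM 1032, which overexpresses MexAB-OprM.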"}, "Pseudomonas aeruginosa [7]": {"system": "Pseudomonas aeruginosa", "test": "Compound was evaluated in PAM 1032 strain of Pseudomonas aeruginosa for its effect on levofloxacin ( 5 ug/mL) potentiation", "format": "functional", "method_in_brief": "(§3)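 Levofloxacin MIC read against P. aeruginosa PAM 1032, a laboratory strain overexpressing the MexAB-OprM pump, with the efflux pump inhibitor held at fixed levels of […].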"}, "Pseudomonas aeruginosa [8]": {"system": "Pseudomonas aeruginosa", "test": "Compound was evaluated in PAM 1032 strain of Pseudomonas aeruginosa for its effect on levofloxacin ( 10 ug/mL) potentiation", "format": "functional", "method_in_brief": "as §3"}, "Pseudomonas aeruginosa [9]": {"system": "Pseudomonas aeruginosa", "test": "Compound was evaluated in PAM 1032 strain of Pseudomonas aeruginosa for its effect on levofloxacin (40 ug/mL) potentiation", "format": "functional", "method_in_brief": "as §3"}, "Pseudomonas aeruginosa [10]": {"system": "Pseudomonas aeruginosa", "test": "Compound was evaluated in PAM 1032 strain of Pseudomonas aeruginosa for its effect on levofloxacin (ug/mL) potentiation", "format": "functional", "method_in_brief": "as §3"}, "Pseudomonas aeruginosa [11]": {"system": "Pseudomonas aeruginosa", "test": "Compound was evaluated in PAM 1032 strain of Pseudomonas aeruginosa for its effect on levofloxacin (20 ug/mL) potentiation", "format": "functional", "method_in_brief": "as §3"}, "Pseudomonas aeruginosa [12]": {"system": "Pseudomonas aeruginosa", "test": "Minimum concentration of compound required to reduce the MIC of levofloxacin 8-fold in PAM 1032 strain of Pseudomonas aeruginosa tha over expresses MexAB-Opr M efflux pump", "format": "functional", "method_in_brief": "as §2"}, "[13]": {"test": "Stability in rat serum measured as % recovery at 2 hr", "format": "ADME", "conditions": "read-out: Recovery", "method_in_brief": "(§4)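 Incubated at 37 °C in rat serum for the stated time, in parallel with a water control. Samples quenched dropwise with 70% trichloroacetic acid plus acetonitrile, then analysed by HPLC. Value is % recovery of unchanged compound, averaged over two or more experiments. Phe-Arg-β-naphthylamine (MC-207,110) served as positive control.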"}, "[14]": {"test": "Stability in rat serum measured as % recovery at 5 mins", "format": "ADME", "conditions": "read-out: Recovery", "method_in_brief": "as §4"}, "[15]": {"test": "Stability in rat serum measured as % recovery at 3 mins", "format": "ADME", "conditions": "read-out: Recovery", "method_in_brief": "as §4"}, "[16]": {"test": "Stability in rat serum measured as % recovery at 10 mins", "format": "ADME", "conditions": "read-out: Recovery", "method_in_brief": "as §4"}}, "note": "Peptide text beside a SMILES is read from it.", "data": [{"molecule": "NCCC[C@H](N)C(=O)N[C@@H](Cc1ccccc1)C(=O)Nc1ccc2ccccc2c1", "values": [{"measurement": "remaining at 5 min", "setting": "[1]", "value": 76, "unit": "%"}, {"measurement": "remaining at 0.05 h", "setting": "[2]", "value": 87, "unit": "%"}, {"measurement": "remaining at 1 min", "setting": "[3]", "value": 100, "unit": "%"}, {"measurement": "remaining at 10 min", "setting": "[4]", "value": 38, "unit": "%"}, {"measurement": "MPC", "setting": "Pseudomonas aeruginosa [5]", "value": 10, "unit": "µg/mL"}, {"measurement": "MIC", "setting": "Pseudomonas aeruginosa [6]", "value": 512, "unit": "µg/mL"}]}, {"molecule": "NCCC[C@H](NC(=O)[C@@H](N)CCc1ccccc1)C(=O)Nc1cnc2ccccc2c1", "values": [{"measurement": "MIC", "setting": "Pseudomonas aeruginosa [7]", "value": 1, "unit": "µg/mL"}, {"measurement": "MPC", "setting": "Pseudomonas aeruginosa [5]", "value": 10, "unit": "µg/mL"}, {"measurement": "MIC", "setting": "Pseudomonas aeruginosa [8]", "value": 0.06, "unit": "µg/mL"}, {"measurement": "MIC", "setting": "Pseudomonas aeruginosa [9]", "value": 0.03, "unit": "µg/mL"}, {"measurement": "MIC", "setting": "Pseudomonas aeruginosa [10]", "value": 4, "unit": "µg/mL"}, {"measurement": "MIC", "setting": "Pseudomonas aeruginosa [11]", "value": 0.03, "unit": "µg/mL"}]}, {"molecule": "NCCC[C@@H](N)C(=O)N[C@H](CCc1ccccc1)C(=O)Nc1cnc2ccccc2c1", "values": [{"measurement": "MIC", "setting": "Pseudomonas aeruginosa [7]", "value": 4, "unit": "µg/mL"}, {"measurement": "MPC", "setting": "Pseudomonas aeruginosa [5]", "value": 20, "unit": "µg/mL"}, {"measurement": "MIC", "setting": "Pseudomonas aeruginosa [8]", "value": 2, "unit": "µg/mL"}, {"measurement": "MIC", "setting": "Pseudomonas aeruginosa [9]", "value": 0.125, "unit": "µg/mL"}, {"measurement": "MIC", "setting": "Pseudomonas aeruginosa [10]", "value": 4, "unit": "µg/mL"}, {"measurement": "MIC", "setting": "Pseudomonas aeruginosa [11]", "value": 0.125, "unit": "µg/mL"}]}, {"molecule": "NCCC[C@@H](N)C(=O)N[C@@H](CCc1ccccc1)C(=O)Nc1cnc2ccccc2c1", "values": [{"measurement": "remaining at 5 min", "setting": "[1]", "value": 98, "unit": "%"}, {"measurement": "remaining at 0.05 h", "setting": "[2]", "value": 98, "unit": "%"}, {"measurement": "MPC", "setting": "Pseudomonas aeruginosa [12]", "value": 10, "unit": "µg/mL"}, {"measurement": "MIC", "setting": "Pseudomonas aeruginosa [7]", "value": 1, "unit": "µg/mL"}, {"measurement": "remaining at 1 min", "setting": "[3]", "value": 100, "unit": "%"}, {"measurement": "remaining at 10 min", "setting": "[4]", "value": 100, "unit": "%"}, {"measurement": "MPC", "setting": "Pseudomonas aeruginosa [5]", "value": 10, "unit": "µg/mL"}, {"measurement": "MIC", "setting": "Pseudomonas aeruginosa [8]", "value": 0.125, "unit": "µg/mL"}, {"measurement": "MIC", "setting": "Pseudomonas aeruginosa [9]", "value": 0.015, "unit": "µg/mL"}, {"measurement": "MIC", "setting": "Pseudomonas aeruginosa [6]", "value": "> 512", "unit": "µg/mL"}, {"measurement": "remaining at 2 h", "setting": "[13]", "value": 95, "unit": "%"}, {"measurement": "MIC", "setting": "Pseudomonas aeruginosa [10]", "value": 4, "unit": "µg/mL"}, {"measurement": "MIC", "setting": "Pseudomonas aeruginosa [11]", "value": 0.03, "unit": "µg/mL"}]}, {"molecule": "NCCC[C@H](N)C(=O)N[C@@H](CCc1ccccc1)C(=O)Nc1cnc2ccccc2c1", "values": [{"measurement": "MIC", "setting": "Pseudomonas aeruginosa [7]", "value": 4, "unit": "µg/mL"}, {"measurement": "MPC", "setting": "Pseudomonas aeruginosa [5]", "value": 10, "unit": "µg/mL"}, {"measurement": "MIC", "setting": "Pseudomonas aeruginosa [8]", "value": 0.5, "unit": "µg/mL"}, {"measurement": "MIC", "setting": "Pseudomonas aeruginosa [9]", "value": 0.015, "unit": "µg/mL"}, {"measurement": "MIC", "setting": "Pseudomonas aeruginosa [10]", "value": 4, "unit": "µg/mL"}, {"measurement": "MIC", "setting": "Pseudomonas aeruginosa [11]", "value": 0.06, "unit": "µg/mL"}]}, {"molecule": "N=C(N)NCCC[C@H](NC(=O)[C@@H](N)Cc1ccccc1)C(=O)Nc1ccc2ccccc2c1", "note": "[PABETAN] (HELM PEPTIDE1{F.R.[c1ccc2cc(N[*:1])ccc2c1]}$$$$V2.0)", "values": [{"measurement": "remaining at 1 min", "setting": "[3]", "value": 100, "unit": "%"}, {"measurement": "MPC", "setting": "Pseudomonas aeruginosa [5]", "value": 10, "unit": "µg/mL"}, {"measurement": "MIC", "setting": "Pseudomonas aeruginosa [6]", "value": "> 512", "unit": "µg/mL"}, {"measurement": "remaining at 5 min", "setting": "[14]", "value": 55, "unit": "%"}, {"measurement": "remaining at 0.05 h", "setting": "[15]", "value": 73, "unit": "%"}, {"measurement": "remaining at 2 h", "setting": "[13]", "value": 0, "unit": "%"}, {"measurement": "remaining at 10 min", "setting": "[16]", "value": 25, "unit": "%"}]}, {"molecule": "NCCC[C@H](NC(=O)[C@@H](N)Cc1ccccc1)C(=O)Nc1ccc2ccccc2c1", "values": [{"measurement": "remaining at 5 min", "setting": "[1]", "value": 64, "unit": "%"}, {"measurement": "remaining at 0.05 h", "setting": "[2]", "value": 80, "unit": "%"}, {"measurement": "remaining at 1 min", "setting": "[3]", "value": 100, "unit": "%"}, {"measurement": "remaining at 10 min", "setting": "[4]", "value": 36, "unit": "%"}, {"measurement": "MPC", "setting": "Pseudomonas aeruginosa [5]", "value": 5, "unit": "µg/mL"}, {"measurement": "MIC", "setting": "Pseudomonas aeruginosa [6]", "value": 512, "unit": "µg/mL"}]}, {"molecule": "CN(C(=O)[C@@H](N)Cc1ccccc1)[C@@H](CCCN)C(=O)Nc1ccc2ccccc2c1.O=C(O)C(F)(F)F.O=C(O)C(F)(F)F", "values": [{"measurement": "remaining at 5 min", "setting": "[1]", "value": 100, "unit": "%"}, {"measurement": "remaining at 0.05 h", "setting": "[2]", "value": 99, "unit": "%"}, {"measurement": "remaining at 1 min", "setting": "[3]", "value": 100, "unit": "%"}, {"measurement": "remaining at 10 min", "setting": "[4]", "value": 97, "unit": "%"}, {"measurement": "MPC", "setting": "Pseudomonas aeruginosa [5]", "value": 5, "unit": "µg/mL"}, {"measurement": "MIC", "setting": "Pseudomonas aeruginosa [6]", "value": 256, "unit": "µg/mL"}]}, {"molecule": "NCCC[C@H](N)C(=O)N[C@H](CCc1ccccc1)C(=O)Nc1cnc2ccccc2c1", "values": [{"measurement": "MIC", "setting": "Pseudomonas aeruginosa [7]", "value": 2, "unit": "µg/mL"}, {"measurement": "MPC", "setting": "Pseudomonas aeruginosa [5]", "value": 20, "unit": "µg/mL"}, {"measurement": "MIC", "setting": "Pseudomonas aeruginosa [8]", "value": 1, "unit": "µg/mL"}, {"measurement": "MIC", "setting": "Pseudomonas aeruginosa [9]", "value": 0.125, "unit": "µg/mL"}, {"measurement": "MIC", "setting": "Pseudomonas aeruginosa [10]", "value": 4, "unit": "µg/mL"}, {"measurement": "MIC", "setting": "Pseudomonas aeruginosa [11]", "value": 0.5, "unit": "µg/mL"}]}]}
